Measurements taken from ChEMBL document CHEMBL1833937, “Structure-based design of pseudopeptidic inhibitors for SIRT1 and SIRT2” (J Med Chem, 2011).
The source made the active and inactive calls. The rule behind the calls is not given here. Where a SMILES comes first, the peptide text is derived from it. [ ]: non-standard residue; d: D form. Lys(Thioacetyl) = CC(=S)NCCCC[C@H](N)C(=O)O

Experiments:
[1] = biological target: T1, NAD-dependent protein deacetylase sirtuin-2 (Homo sapiens, UniProt Q8IXJ6); assay: Inhibition of recombinant GST-tagged SIRT2 after 1 hr by Fluor de Lys-based fluorescence assay
T1 sequence (Q8IXJ6 whole entry): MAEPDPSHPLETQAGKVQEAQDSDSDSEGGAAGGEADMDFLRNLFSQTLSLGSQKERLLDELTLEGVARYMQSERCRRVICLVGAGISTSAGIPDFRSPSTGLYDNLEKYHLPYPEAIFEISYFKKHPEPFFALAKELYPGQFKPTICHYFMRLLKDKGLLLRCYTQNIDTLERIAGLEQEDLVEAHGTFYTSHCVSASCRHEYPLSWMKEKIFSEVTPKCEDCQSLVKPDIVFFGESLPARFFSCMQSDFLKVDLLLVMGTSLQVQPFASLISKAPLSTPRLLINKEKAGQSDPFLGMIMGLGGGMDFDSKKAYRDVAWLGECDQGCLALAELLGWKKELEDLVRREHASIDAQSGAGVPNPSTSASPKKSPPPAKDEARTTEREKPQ
Method in brief: (§1)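 Fluor de Lys deacetylation: GST-SIRT1 with KI177 substrate at 40 μM or GST-SIRT2 with KI179 substrate at 138 μM (70% of Km; Km 58 and 198 μM), 500 μM NAD+, assay buffer with 1 mg/mL BSA, DMSO 2.5 μL per 50 μL. Substrate, NAD+ and compound preincubated 5 min rt; enzyme starts reaction, 1 h 37 °C. Developer plus 2 mM nicotinamide, 45 min 37 °C; ex 355/em 460 nm. IC50 from 9-point dose-response (0.0001–2000 μM), at least three repeats.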

[2] = biological target: T2, NAD-dependent protein deacetylase sirtuin-1 (Homo sapiens, UniProt Q96EB6); assay: Inhibition of recombinant GST-tagged SIRT1 after 1 hr by Fluor de Lys-based fluorescence assay; method in brief: as §1
T2 sequence (Q96EB6 whole entry): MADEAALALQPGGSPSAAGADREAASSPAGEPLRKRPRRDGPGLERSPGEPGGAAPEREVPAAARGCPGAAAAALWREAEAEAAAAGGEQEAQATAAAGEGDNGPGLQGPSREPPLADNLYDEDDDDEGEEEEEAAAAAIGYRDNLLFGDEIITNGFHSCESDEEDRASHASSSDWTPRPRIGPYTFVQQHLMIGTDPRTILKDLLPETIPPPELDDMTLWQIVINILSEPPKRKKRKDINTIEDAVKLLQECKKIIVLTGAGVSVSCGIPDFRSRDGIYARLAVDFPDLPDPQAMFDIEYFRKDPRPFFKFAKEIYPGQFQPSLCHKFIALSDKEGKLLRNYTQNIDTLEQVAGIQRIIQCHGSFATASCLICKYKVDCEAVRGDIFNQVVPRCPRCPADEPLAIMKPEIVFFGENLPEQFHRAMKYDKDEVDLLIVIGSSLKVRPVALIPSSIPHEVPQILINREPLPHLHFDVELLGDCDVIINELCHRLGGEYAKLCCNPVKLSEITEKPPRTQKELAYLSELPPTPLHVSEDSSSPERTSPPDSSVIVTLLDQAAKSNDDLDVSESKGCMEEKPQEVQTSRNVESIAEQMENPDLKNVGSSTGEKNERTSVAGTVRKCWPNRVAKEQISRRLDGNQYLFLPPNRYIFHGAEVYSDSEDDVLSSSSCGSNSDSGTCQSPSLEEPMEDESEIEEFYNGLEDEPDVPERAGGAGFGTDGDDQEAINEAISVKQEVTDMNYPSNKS

[3] = biological target: Histone deacetylase (Homo sapiens) (UniProt Q13547+O15379+Q9UBN7+Q92769+Q9UQL6+Q8WUI4+Q9BY41+Q96DB2+P56524+Q9UKV0+Q969S8); assay: Inhibition of HDAC in human HeLa nuclear extract at 200 uM after 1 hr by Fluor de Lys-based fluorescence assay; assay type: protein assay
Method in brief: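 HeLa nuclear extract as HDAC source, 50 μM acetylated Fluor de Lys HDAC substrate, compounds 200 μM in HDAC assay buffer; substrate addition starts reaction, 1 h at 37 °C. Developer plus […], 15 min at 25 °C; fluorescence ex 355/em 460 nm. Run twice; means and standard deviations.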

[4] = biological target: T3, NAD-dependent protein deacetylase sirtuin-1 (Homo sapiens) (UniProt Q96EB6); assay: Inhibition of human SIRT1 in SH-SY5Y cells assessed as increase in p53 acetylation level at 10 uM after 5 hrs by Western blot analysis in presence of etoposide-induced DNA damage; assay type: cell-based
T3 sequence (whole entry): T2 sequence (Q96EB6 whole entry)
Method in brief: (§2)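 Cells seeded at 10^5 per well and treated 24 h later with compound plus etoposide together for 5 h. Lysates (M-PER) cleared 16000g 20 min, equal protein on 4–12% SDS-PAGE, blotted to nitrocellulose, probed with rabbit monoclonal anti-acetyl-p53 (K382), actin as loading control, HRP secondary and chemiluminescence.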

[5] = biological target: T3, NAD-dependent protein deacetylase sirtuin-1 (Homo sapiens); assay: Inhibition of human SIRT1 in SH-SY5Y cells assessed as increase in p53 acetylation level at 100 uM after 5 hrs by Western blot analysis in presence of etoposide-induced DNA damage; assay type: cell-based; method in brief: as §2
SH-SY5Y [6] = assay: Cytotoxicity against human SH-SY5Y cells at 100 uM by LDH assay; assay type: functional, cell-based
Method in brief: (§3)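 After plating at 10^5 cells/well and 24 h attachment, cells exposed 5 h to compound together with etoposide; cytotoxicity read as lactate dehydrogenase released into culture medium by a commercial LDH kit.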

SH-SY5Y [7] = assay: Cytotoxicity against human SH-SY5Y cells at 10 uM by LDH assay; assay type: functional, cell-based; method in brief: as §3
[8] = biological target: T3, NAD-dependent protein deacetylase sirtuin-1 (Homo sapiens); assay: Inhibition of recombinant GST-tagged SIRT1 at 200 uM after 1 hr by Fluor de Lys-based fluorescence assay
Method in brief: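 Single-point Fluor de Lys test at 200 μM: GST-SIRT1 (40 μM KI177 substrate) or GST-SIRT2 (138 μM KI179 substrate), 500 μM NAD+, BSA-supplemented buffer, 5 min rt preincubation, enzyme-started 1 h at 37 °C. Developer with 2 mM nicotinamide 45 min 37 °C; fluorescence ex 355/em 460 nm. Percent inhibition ± standard deviation.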

[9] = Cytotoxicity against human astrocytes at 10 uM by LDH assay; assay type: cell-based; details: astrocyte; method in brief: as §3
[10] = Cytotoxicity against human ARPE19 cells at 10 uM by LDH assay; assay type: cell-based; details: arpe-19, 10 µM; method in brief: as §3
[11] = biological target: T3, NAD-dependent protein deacetylase sirtuin-1 (Homo sapiens); assay: Inhibition of human SIRT1 in ARPE19 cells assessed as increase in p53 acetylation level at 10 uM after 5 hrs by Western blot analysis in presence of etoposide-induced DNA damage; assay type: cell-based; method in brief: as §2
[12] = biological target: T3, NAD-dependent protein deacetylase sirtuin-1 (Homo sapiens); assay: Inhibition of human SIRT1 in human astrocytes assessed as increase in p53 acetylation level at 10 uM after 5 hrs by Western blot analysis in presence of etoposide-induced DNA damage; assay type: cell-based; method in brief: as §2

| SMILES | IC50 [1] | IC50 [2] | inhibition [3] | other results |
| --- | --- | --- | --- | --- |
| CNC(=O)[C@H](C)NC(=O)[C@H](CCCCNC(C)=S)NC(=O)[C@H](C)NC(C)=O | 2.9 µM | 0.4 µM |  |  |
| CC(=S)NCCCC[C@H](NC(=O)[C@H](C)NC(=O)OC(C)(C)C)C(=O)N[C@@H](C)C(=O)O | 6.5 µM | 0.77 µM | 10.1% |  |
| CC(=S)NCCCC[C@H](NC(=O)[C@@H]1CCCN(C(=O)OC(C)(C)C)C1)C(=O)N[C@@H](C)C(=O)O | 13 µM | 0.97 µM | 23.7% | Activity [4]: Active; Activity [5]: Active; Activity (SH-SY5Y [6]): inactive; Activity (SH-SY5Y [7]): inactive |
| CC(=S)NCCCC[C@H](NC(=O)OCc1ccccc1)C(=O)Nc1ccccc1 | 15 µM | 9.9 µM | 2.5% |  |
| CC(=S)NCCCC[C@H](NC(=O)[C@H](C)N)C(=O)N[C@@H](C)C(=O)O | 36 µM | 0.66 µM |  |  |
| COC(=O)[C@H](C)NC(=O)[C@H](CCCCNC(C)=S)NC(=O)[C@H](C)NC(C)=O | 13 µM | 1 µM |  |  |
| CC(=S)NCCCC[C@H](NC(=O)OCc1ccccc1)C(=O)NC1CCCCC1 |  | 23 µM | 75.4% |  |
| CC(=S)NCCCC[C@H](N)C(=O)N[C@@H](C)C(=O)O |  |  |  | inhibition [8]: 46.9% |
| CC(=S)NCCCC[C@H](NC(=O)CCc1ccccc1O)C(=O)N[C@@H](C)C(=O)O | 53 µM | 1 µM | 5.6% |  |
| CC(=S)NCCCC[C@H](NC(=O)CCc1ccccc1F)C(=O)N[C@@H](C)C(=O)O | 27 µM | 1.3 µM | 16.3% |  |
| CC(=S)NCCCC[C@H](NC(=O)[C@H](N)Cc1ccccc1)C(=O)N[C@@H](C)C(=O)O |  | 18 µM | 7.6% |  |
| CC(=S)NCCCC[C@H](NC(=O)OCc1ccccc1)C(=O)N[C@@H](C)C(=O)O | 17 µM | 1.3 µM | 3.9% | Activity [4]: Active; Activity (SH-SY5Y [7]): inactive |
| CC(=S)NCCCC[C@H](NC(=O)OCc1ccccc1)C(=O)NCC(=O)c1ccccc1 | 4.3 µM | 1.6 µM | 5.1% | Activity [9]: Non-toxic; Activity [10]: Non-toxic; Activity [11]: Active; Activity [12]: Active; Activity [4]: Active; Activity (SH-SY5Y [7]): inactive |
| CC(=S)NCCCC[C@H](NC(=O)OCc1ccccc1)C(=O)Nc1ccccc1O | 7.4 µM | 5.1 µM | 1.9% |  |
| COC(=O)[C@H](C)NC(=O)[C@H](CCCCNC(C)=S)NC(C)=O | 862 µM | 51 µM |  |  |
| CC(=S)NCCCC[C@H](NC(=O)CCc1ccccc1)C(=O)N[C@@H](C)C(=O)O | 56 µM | 0.99 µM | 8.5% |  |
| CC(=S)NCCCC[C@H](NC(=O)OCc1ccccc1)C(=O)Nc1ccccc1F | 16 µM | 7.4 µM | 1.4% |  |
| CC(=O)N1CCC[C@H]1C(=O)N[C@@H](CCCCNC(C)=S)C(=O)N[C@@H](C)C(=O)O | 31 µM | 0.37 µM |  |  |
| CSCC[C@H](NC(=O)[C@H](CC(C)C)NC(=O)[C@H](CCCCNC(C)=S)NC(=O)[C@H](CCCCN)NC(=O)[C@@H](N)Cc1cnc[nH]1)C(=O)O (H-HK[Lys(Thioacetyl)]LM-OH) | 6.3 µM | 0.31 µM |  |  |
